# Results published in ChEMBL document CHEMBL1148403, “Platinum(IV) complex with adamantylamine as nonleaving amine group: synthesis, characterization, and in vitro antitumor activity against a panel of cisplatin-resistant cancer cell lines” (J Med Chem, 2004).
# Key:
# [1] = tested on: A2780; test: Cytotoxicity against ovarian carcinoma A2780/cis90 tumor cell lines; assay type: functional, cell-based, Homo sapiens
# [2] = tested on: A-427; test: Cytotoxicity against lung carcinoma A427 tumor cell lines; assay type: functional, cell-based, Homo sapiens
# [3] = tested on: A2780; test: Cytotoxicity against ovarian carcinoma A2780 tumor cell lines; assay type: functional, cell-based, Homo sapiens
# In short: (§1)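 Cisplatin-sensitive A2780 cells and the A2780/cis resistant subline were exposed continuously for graded times (24, 48 and 72 h). IC50 was determined at each exposure time. The resistant subline had been derived by gradual cisplatin treatment.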
# [4] = tested on: B16; test: Cytotoxicity against mouse melanoma B16 tumor cell lines; assay type: functional, cell-based
# [5] = tested on: COR-L23; test: Cytotoxicity against lung carcinoma COR-L23/CTR tumor cell lines; assay type: functional, cell-based, Homo sapiens
# [6] = tested on: HCT-116; test: Cytotoxicity against colon cancer HCT116 tumor cell lines; assay type: functional, cell-based, Homo sapiens
# [7] = tested on: HT-29; test: Cytotoxicity against colon cancer HT-29 tumor cell lines; assay type: functional, cell-based, Homo sapiens
# [8] = tested on: HBL-100; test: Cytotoxicity against breast carcinoma HBL100 tumor cell lines; assay type: functional, cell-based, Homo sapiens
# [9] = tested on: HT-29; test: Cytotoxicity against colon cancer HT29N tumor cell lines; assay type: functional, cell-based, Homo sapiens
# [10] = tested on: K562; test: Cytotoxicity against chronic myelogenous leukemia K562 tumor cell lines; assay type: functional, cell-based, Homo sapiens
# [11] = tested on: KG-1; test: Cytotoxicity against chronic myelogenous leukemia KG-1 tumor cell lines; assay type: functional, cell-based, Homo sapiens
# [12] = tested on: ML-2; test: Cytotoxicity against acute myelogenous leukemia ML-2 tumor cell lines; assay type: functional, cell-based, Homo sapiens
# [13] = tested on: MCF7; test: Cytotoxicity against breast carcinoma MCF-7 tumor cell lines; assay type: functional, cell-based, Homo sapiens
# [14] = tested on: A2780; test: Cytotoxicity against ovarian carcinoma A2780/cis tumor cell lines; assay type: functional, cell-based, Homo sapiens; in short: as §1
sequence,measurement,setting,value
CISPLATIN,IC50,[1],> 80 µM
same,IC50,[2],63 µM
same,IC50,[3],4 µM
same,IC50,[4],> 80 µM
same,IC50,[5],> 80 µM
same,IC50,[6],> 80 µM
same,IC50,[7],50 µM
same,IC50,[8],63 µM
same,IC50,[9],> 80 µM
same,IC50,[10],> 80 µM
same,IC50,[11],48 µM
same,IC50,[12],> 80 µM
same,IC50,[13],71 µM
same,IC50,[14],40 µM
